Measurements reported in ChEMBL document CHEMBL1143370, “Effect of fluorination on the pharmacological profile of 11beta isomers of fulvestrant in breast carcinoma cells” (J Med Chem, 2009).
Activity calls are given as the source filed them. The calls are words filed in the database; no cut-off is given here.

Columns and labels:
MCF7 [1] = test: Antiproliferative activity against estradiol-stimulated human MCF7 cells after 3 days at 10 nM by crystal violet staining; type: functional, cell-based
MCF7 [2] = test: Antiproliferative activity against human MCF7 cells after 3 days at 10 nM by crystal violet staining; type: functional, cell-based
MCF7 [3] = test: Down regulation of estrogen receptor alpha expression in human MCF7 cells after 24 hrs by Western blot analysis; type: functional, cell-based
Summary of the method: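 MCF-7 breast carcinoma cells exposed to increasing concentrations of each compound for 24 h, with untreated control cultures kept in parallel. Equal amounts of solubilized protein were analysed for ERα by Western blotting. The experiment was done twice.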

MCF7 [4] = test: Down regulation of estrogen receptor alpha expression in human MCF7 cells at 100 nM after 24 hrs by immunofluorescence staining; type: functional, cell-based
Summary of the method: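 MCF-7 cells treated 24 h at 100 nM, untreated control; ERα shown by immunofluorescence with HC-20 antiserum, Texas Red labeling.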

[5] = molecular target: T1, Estrogen receptor (Homo sapiens) (UniProt P03372); test: Displacement of [3H]estradiol from human recombinant estrogen receptor alpha by radiometric assay relative to estradiol
T1 sequence (whole entry): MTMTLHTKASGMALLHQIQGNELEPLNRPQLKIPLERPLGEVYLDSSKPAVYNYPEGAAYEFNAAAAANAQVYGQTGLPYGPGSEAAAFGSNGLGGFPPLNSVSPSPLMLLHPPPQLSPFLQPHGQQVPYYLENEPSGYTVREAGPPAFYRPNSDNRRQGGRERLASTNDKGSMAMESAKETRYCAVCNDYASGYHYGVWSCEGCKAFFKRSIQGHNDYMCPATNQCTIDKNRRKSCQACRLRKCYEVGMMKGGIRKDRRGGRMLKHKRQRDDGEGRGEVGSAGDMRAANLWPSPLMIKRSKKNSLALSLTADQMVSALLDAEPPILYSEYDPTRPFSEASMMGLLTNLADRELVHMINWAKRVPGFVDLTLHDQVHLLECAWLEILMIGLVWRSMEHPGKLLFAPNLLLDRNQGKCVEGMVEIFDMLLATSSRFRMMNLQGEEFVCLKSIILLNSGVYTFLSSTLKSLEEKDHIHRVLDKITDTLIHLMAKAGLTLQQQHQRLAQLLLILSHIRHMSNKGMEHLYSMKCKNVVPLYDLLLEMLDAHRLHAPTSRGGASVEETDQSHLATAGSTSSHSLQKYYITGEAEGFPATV
Summary of the method: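 Purified recombinant human ERα; competition with [3H]E2 binding at 0 °C; inhibition curves give relative binding affinity (RBA).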

[6] = molecular target: T1, Estrogen receptor (Homo sapiens); test: Antiestrogenic activity at human recombinant estrogen receptor alpha assessed as inhibition of recruitment of LxxLL-containing coactivators after 30 mins by ELISA in presence of estradiol
[7] = molecular target: T1, Estrogen receptor (Homo sapiens); test: Antiestrogenic activity at human recombinant estrogen receptor alpha assessed as inhibition of recruitment of LxxLL-containing coactivators after 30 mins by ELISA in absence of estradiol
MCF7 [8] = test: Suppression of estradiol-induced down regulation of estrogen receptor alpha expression in human MCF7 cells at 1 uM after 24 hrs by Western blot analysis; type: functional, cell-based
Summary of the method: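 Western blot of ERα in MCF-7 cells after 24 h with compound at 1 µM, alone or with 10 nM E2; equal protein loading; experiment done twice.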

MCF7 [9] = test: Suppression of estradiol-induced down regulation of estrogen receptor alpha expression in human MCF7 cells at 1 uM after 24 hrs by immunofluorescence staining; type: functional, cell-based
Summary of the method: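 ERα immunofluorescence (HC-20 antiserum, Texas Red) in MCF-7 cells after 24 h with E2 at 1 nM and/or compound at 1 µM; untreated control included.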

MCF7 [10] = test: Down regulation of estrogen receptor alpha expression in human MCF7 cells after 24 hrs by Western blot analysis in presence of 3,17beta-dihydroxy-11beta-[4,4,5,5,6,6,7,7-octafluoro-9-(4,4,5,5,5-pentafluoropentane-1-sulfinyl)nonyl]estra-1,3,5(10)-triene; type: functional, cell-based
Summary of the method: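 MCF-7 cells exposed 24 h to increasing concentrations, untreated cultures run in parallel; equal amounts of solubilized protein Western blotted for ERα; experiment done twice.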

[11] = molecular target: T1, Estrogen receptor (Homo sapiens); test: Binding affinity to estrogen receptor alpha in human MCF7 cells assessed as inhibition of [3H]E2 accumulation after 45 mins by whole cell competition binding assay; type: cell-based
Summary of the method: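 Intact MCF-7 cells incubated 45 min with [3H]E2 at 1 nM, alone (control) or with competitor at 1 nM to 1 µM; cellular [3H]E2 accumulation measured, with unlabeled E2 as reference.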

Compound | Activity (MCF7 [1]) | Activity (MCF7 [2]) | Activity (MCF7 [3]) | Activity (MCF7 [4]) | relative binding affinity (RBA) [5] | Activity [6] | Activity [7] | Activity (MCF7 [8]) | Activity (MCF7 [9]) | Activity (MCF7 [10]) | Activity [11]
C[C@]12CC[C@@H]3c4ccc(O)cc4C[C@@H](CCCCCCCCC[S+]([O-])CCCC(F)(F)C(F)(F)F)[C@H]3[C@@H]1CC[C@@H]2O (stereo partly specified) | Active | Active | Active | Active | 10 | – | – | – | – | – | –
C[C@]12C[C@H](CCCC(F)(F)C(F)(F)C(F)(F)C(F)(F)CC[S+]([O-])CCCC(F)(F)C(F)(F)F)[C@@H]3c4ccc(O)cc4CC[C@H]3[C@@H]1CC[C@@H]2O (stereo partly specified) | – | Active | – | inactive | 2 | Active | Active | Active | Active | inactive | –
C[C@]12C[C@H](CCCCCCCCC[S+]([O-])CCCC(F)(F)C(F)(F)F)[C@@H]3c4ccc(O)cc4CC[C@H]3[C@@H]1CC[C@@H]2O (stereo partly specified) | Active | Active | Active | Active | 6 | Active | Active | – | – | – | Active
